Experimental data: ChEMBL document CHEMBL5385966, “Synthesis and biological evaluation of new naphthalimide-thiourea derivatives as potent antimicrobial agents active against multidrug-resistant Staphylococcus aureus and Mycobacterium tuberculosis” (RSC Med Chem, 2024)
In brackets after ≈: the same amount, converted by molar mass. Activity calls are given as the source filed them. The calls are words filed in the database; no cut-off is given here.

Experiments:
Staphylococcus aureus [1] = assay: Bactericidal activity against Staphylococcus aureus ATCC 29213 assessed as reduction in remnant bacterial cells at 10 times MIC measured for 24 hrs by time-kill assay; format: functional
Method in brief: (§1)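 Time-kill assay: S. aureus ATCC 29213 at ~10⁶ cfu/mL in MHB, exposed to 1X and 10X MIC at 37 °C, in triplicate. Samples taken at 0, 1, 6 and 24 h were serially diluted in PBS and plated on TSA for 18-20 h at 37 °C. Surviving cfu/mL were counted against untreated controls.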

Staphylococcus aureus [2] = assay: Antibacterial activity against Staphylococcus aureus ATCC 29213 assessed as bacterial growth inhibition incubated for 16 to 18 hrs by CLSI based antibiotic susceptibility testing method; format: functional; conditions: time 16-18 hrs
Method in brief: (§2)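 Broth microdilution in cation-adjusted Mueller-Hinton broth. Compounds were tested at […], with levofloxacin as reference and medium-only controls. Plates were incubated at 37 °C for 16-18 h. MIC was the lowest concentration with no visible growth; three independent determinations, each in duplicate.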

Staphylococcus aureus [3] = assay: Antibacterial activity against methicillin/ceftriaxone/meropenem-resistant Staphylococcus aureus NRS10193 clinical isolate assessed as bacterial growth inhibition incubated for 16 to 18 hrs by CLSI based antibiotic susceptibility testing method; format: functional; conditions: time 16-18 hrs; method in brief: as §2
Klebsiella pneumoniae = assay: Antibacterial activity against Klebsiella pneumoniae BAA 1705 assessed as bacterial growth inhibition incubated for 16 to 18 hrs by CLSI based antibiotic susceptibility testing method; format: functional, organism-based; conditions: time 16-18 hrs; method in brief: as §2
Mycobacteroides chelonae = assay: Antimycobacterial activity against Mycobacteroides chelonae ATCC 35752 assessed as bacterial growth inhibition incubated for 72 hrs by resazurin dye based broth microdilution method; format: functional, organism-based
Method in brief: (§3)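 Broth microdilution in Middlebrook 7H9 with 10% ADC-Tween-80 (0.2% glycerol, 0.05% Tween-80), inoculum ~10⁶ cfu/mL. Compounds came from 10 mg/mL DMSO stocks and were tested as two-fold serial dilutions at 37 °C, 7 days for M. tuberculosis H37Rv and 72 h for NTM. Growth was read visually with PrestoBlue resazurin dye; MIC was the lowest concentration preventing growth. Triplicate determinations, each in duplicate.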

Staphylococcus aureus [4] = assay: Antibacterial activity against methicillin/ceftriaxone/meropenem/gentamycin/vancomycin/teicoplanin-resistant Staphylococcus aureus VRS1 clinical isolate assessed as bacterial growth inhibition incubated for 16 to 18 hrs by CLSI based antibiotic susceptibility testing method; format: functional; conditions: time 16-18 hrs; method in brief: as §2
Staphylococcus aureus [5] = assay: Antibacterial activity against methicillin/ceftriaxone/meropenem/gentamycin/linezolid-resistant Staphylococcus aureus NRS10100 clinical isolate assessed as bacterial growth inhibition incubated for 16 to 18 hrs by CLSI based antibiotic susceptibility testing method; format: functional; conditions: time 16-18 hrs; method in brief: as §2
Staphylococcus aureus [6] = assay: Antibacterial activity against methicillin/ceftriaxone/meropenem-resistant Staphylococcus aureus NRS10191 clinical isolate assessed as bacterial growth inhibition incubated for 16 to 18 hrs by CLSI based antibiotic susceptibility testing method; format: functional; conditions: time 16-18 hrs; method in brief: as §2
Staphylococcus aureus [7] = assay: Antibacterial activity against methicillin-sensitive Staphylococcus aureus ATCC 29213 clinical isolate assessed as bacterial growth inhibition incubated for 16 to 18 hrs by CLSI based antibiotic susceptibility testing method; format: functional; conditions: time 16-18 hrs; method in brief: as §2
[8] = tested on: Mycobacteroides abscessus; assay: Antimycobacterial activity against Mycobacterium abscessus ATCC 19977 assessed as bacterial growth inhibition incubated for 72 hrs by resazurin dye based broth microdilution method; format: functional, organism-based; method in brief: as §3
[9] = tested on: Mycolicibacterium fortuitum; assay: Antimycobacterial activity against Mycobacterium fortuitum ATCC 6841 assessed as bacterial growth inhibition incubated for 72 hrs by resazurin dye based broth microdilution method; format: functional, organism-based; method in brief: as §3
Staphylococcus aureus [10] = assay: Antibacterial activity against methicillin/ceftriaxone/meropenem-resistant Staphylococcus aureus NRS10192 clinical isolate assessed as bacterial growth inhibition incubated for 16 to 18 hrs by CLSI based antibiotic susceptibility testing method; format: functional; conditions: time 16-18 hrs; method in brief: as §2
Escherichia coli = assay: Antibacterial activity against Escherichia coli ATCC 25922 assessed as bacterial growth inhibition incubated for 16 to 18 hrs by CLSI based antibiotic susceptibility testing method; format: functional, organism-based; conditions: time 16-18 hrs; method in brief: as §2
Staphylococcus aureus [11] = assay: Bactericidal activity against Staphylococcus aureus ATCC 29213 assessed as reduction in remnant bacterial cells measured for 24 hrs by time-kill assay; format: functional, organism-based; method in brief: as §1
Staphylococcus aureus [12] = assay: Antibacterial activity against methicillin/ceftriaxone/meropenem/vancomycin/teicoplanin-resistant Staphylococcus aureus VRS12 clinical isolate assessed as bacterial growth inhibition incubated for 16 to 18 hrs by CLSI based antibiotic susceptibility testing method; format: functional; conditions: time 16-18 hrs; method in brief: as §2
Staphylococcus aureus [13] = assay: Antibacterial activity against methicillin/ceftriaxone/meropenem/gentamycin/linezolid-resistant Staphylococcus aureus NRS10119 clinical isolate assessed as bacterial growth inhibition incubated for 16 to 18 hrs by CLSI based antibiotic susceptibility testing method; format: functional; conditions: time 16-18 hrs; method in brief: as §2
Acinetobacter baumannii = assay: Antibacterial activity against Acinetobacter baumannii BAA 1605 assessed as bacterial growth inhibition incubated for 16 to 18 hrs by CLSI based antibiotic susceptibility testing method; format: functional, organism-based; conditions: time 16-18 hrs; method in brief: as §2
Staphylococcus aureus [14] = assay: Antibacterial activity against methicillin/ceftriaxone/meropenem-resistant Staphylococcus aureus NRS10198 clinical isolate assessed as bacterial growth inhibition incubated for 16 to 18 hrs by CLSI based antibiotic susceptibility testing method; format: functional; conditions: time 16-18 hrs; method in brief: as §2
[15] = Cytotoxicity against African green monkey Vero cells by MTT assay; format: toxicity, cell-based; conditions: chlorocebus sabaeus
Method in brief: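 Vero cells were seeded at ~10³ per well at 37 °C, 5% CO2. After 24 h, compounds were added at 5-100 mg/L for 72 h. […] was added for 4 h, formazan was dissolved in DMSO and read at 540 nm. CC50 was taken as the lowest concentration reducing viability by 50%; doxorubicin was the positive control; triplicate.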

Pseudomonas aeruginosa = assay: Antibacterial activity against Pseudomonas aeruginosa ATCC 27853 assessed as bacterial growth inhibition incubated for 16 to 18 hrs by CLSI based antibiotic susceptibility testing method; format: functional, organism-based; conditions: time 16-18 hrs; method in brief: as §2
Staphylococcus aureus [16] = assay: Antibacterial activity against methicillin/ceftriaxone/meropenem-resistant Staphylococcus aureus NRS10129 clinical isolate assessed as bacterial growth inhibition incubated for 16 to 18 hrs by CLSI based antibiotic susceptibility testing method; format: functional; conditions: time 16-18 hrs; method in brief: as §2
Staphylococcus aureus [17] = assay: Antibacterial activity against methicillin/ceftriaxone-resistant Staphylococcus aureus NRS10194 clinical isolate assessed as bacterial growth inhibition incubated for 16 to 18 hrs by CLSI based antibiotic susceptibility testing method; format: functional; conditions: time 16-18 hrs; method in brief: as §2
[18] = tested on: Mycobacterium tuberculosis; assay: Antimycobacterial activity against Mycobacterium tuberculosis H37Rv ATCC 27294 assessed as bacterial growth inhibition incubated for 7 days by resazurin dye based broth microdilution method; format: functional; conditions: H37Rv ATCC 27294, 168 h, time 7 day; method in brief: as §3
[19] = Selectivity index, ratio of CC50 for African green monkey Vero cells to MIC for Staphylococcus aureus ATCC 29213; format: toxicity, cell-based; conditions: read-out: Selectivity Index
Staphylococcus aureus [20] = assay: Antibacterial activity against methicillin/ceftriaxone/meropenem-resistant Staphylococcus aureus NRS10186 clinical isolate assessed as bacterial growth inhibition incubated for 16 to 18 hrs by CLSI based antibiotic susceptibility testing method; format: functional; conditions: time 16-18 hrs; method in brief: as §2
Staphylococcus aureus [21] = assay: Antibacterial activity against methicillin/ceftriaxone/meropenem/vancomycin/teicoplanin-resistant Staphylococcus aureus VRS4 clinical isolate assessed as bacterial growth inhibition incubated for 16 to 18 hrs by CLSI based antibiotic susceptibility testing method; format: functional; conditions: time 16-18 hrs; method in brief: as §2

Structure (SMILES)	MIC (Staphylococcus aureus [2])	MIC (Staphylococcus aureus [3])	growth inhibition (GI) (Klebsiella pneumoniae)	growth inhibition (GI) (Mycobacteroides chelonae)	MIC (Staphylococcus aureus [4])	MIC (Staphylococcus aureus [5])	MIC (Staphylococcus aureus [6])	MIC (Staphylococcus aureus [7])	growth inhibition (GI) [8]	growth inhibition (GI) [9]	MIC (Staphylococcus aureus [10])	growth inhibition (GI) (Escherichia coli)	MIC (Staphylococcus aureus [12])	MIC (Staphylococcus aureus [13])	growth inhibition (GI) (Acinetobacter baumannii)	MIC (Staphylococcus aureus [14])	CC50 [15]	growth inhibition (GI) (Pseudomonas aeruginosa)	MIC (Staphylococcus aureus [16])	MIC (Staphylococcus aureus [17])	further results
O=C1c2cccc3cccc(c23)C(=O)N1CCN1CCN(C(=S)NC2CCCC2)CC1	0.125 mg/L (≈ 0.286 µM)	0.125 mg/L (≈ 0.286 µM)	inactive	inactive	0.125 mg/L (≈ 0.286 µM)	0.25 mg/L (≈ 0.573 µM)	0.125 mg/L (≈ 0.286 µM)	0.125 mg/L (≈ 0.286 µM)	inactive	inactive	0.125 mg/L (≈ 0.286 µM)	inactive	0.25 mg/L (≈ 0.573 µM)	0.125 mg/L (≈ 0.286 µM)	inactive	0.125 mg/L (≈ 0.286 µM)	> 20 mg/L	inactive	0.25 mg/L (≈ 0.573 µM)	0.125 mg/L (≈ 0.286 µM)	Activity (Staphylococcus aureus [1]): ~5 log10CFU/ml; Activity (Staphylococcus aureus [11]): Dose-Dependent Effect; MIC [18]: 2 mg/L (≈ 4.58 µM); selectivity ratio [19]: > 160; MIC (Staphylococcus aureus [20]): 0.25 mg/L (≈ 0.573 µM); MIC (Staphylococcus aureus [21]): 0.125 mg/L (≈ 0.286 µM)
O=C1c2cccc3cccc(c23)C(=O)N1CCN1CCN(C(=S)NC2CCCCCC2)CC1	0.25 mg/L (≈ 0.538 µM)	1 mg/L (≈ 2.15 µM)	inactive	inactive	1 mg/L (≈ 2.15 µM)	0.5 mg/L (≈ 1.08 µM)	1 mg/L (≈ 2.15 µM)	0.5 mg/L (≈ 1.08 µM)	inactive	inactive	0.5 mg/L (≈ 1.08 µM)	inactive	1 mg/L (≈ 2.15 µM)	1 mg/L (≈ 2.15 µM)	inactive	1 mg/L (≈ 2.15 µM)	> 20 mg/L	inactive	0.5 mg/L (≈ 1.08 µM)	0.5 mg/L (≈ 1.08 µM)	Activity (Staphylococcus aureus [1]): ~5 log10CFU/ml; Activity (Staphylococcus aureus [11]): Dose-Dependent Effect; MIC [18]: > 64 mg/L; selectivity ratio [19]: > 80; MIC (Staphylococcus aureus [20]): 1 mg/L (≈ 2.15 µM); MIC (Staphylococcus aureus [21]): 0.5 mg/L (≈ 1.08 µM)
O=C(CN1C(=O)c2cccc3cccc(c23)C1=O)N1CCN(C(=S)NC2CCCCC2)CC1	0.25 mg/L (≈ 0.538 µM)	0.25 mg/L (≈ 0.538 µM)	inactive	inactive	0.25 mg/L (≈ 0.538 µM)	0.5 mg/L (≈ 1.08 µM)	0.25 mg/L (≈ 0.538 µM)	0.125 mg/L (≈ 0.269 µM)	inactive	inactive	0.125 mg/L (≈ 0.269 µM)	inactive	0.25 mg/L (≈ 0.538 µM)	0.25 mg/L (≈ 0.538 µM)	inactive	0.25 mg/L (≈ 0.538 µM)	> 100 mg/L	inactive	0.25 mg/L (≈ 0.538 µM)	0.125 mg/L (≈ 0.269 µM)	MIC [18]: > 64 mg/L; selectivity ratio [19]: > 400; MIC (Staphylococcus aureus [20]): 0.125 mg/L (≈ 0.269 µM); MIC (Staphylococcus aureus [21]): 0.25 mg/L (≈ 0.538 µM)
O=C(CN1C(=O)c2cccc3cccc(c23)C1=O)N1CCC(NC(=S)NC2CCCCCC2)CC1	0.25 mg/L (≈ 0.507 µM)	0.25 mg/L (≈ 0.507 µM)	inactive	inactive	0.25 mg/L (≈ 0.507 µM)	0.25 mg/L (≈ 0.507 µM)	0.25 mg/L (≈ 0.507 µM)	0.25 mg/L (≈ 0.507 µM)	inactive	inactive	0.25 mg/L (≈ 0.507 µM)	inactive	0.25 mg/L (≈ 0.507 µM)	0.25 mg/L (≈ 0.507 µM)	inactive	0.25 mg/L (≈ 0.507 µM)	> 100 mg/L	inactive	0.25 mg/L (≈ 0.507 µM)	0.25 mg/L (≈ 0.507 µM)	MIC [18]: > 64 mg/L; selectivity ratio [19]: > 400; MIC (Staphylococcus aureus [20]): 0.25 mg/L (≈ 0.507 µM); MIC (Staphylococcus aureus [21]): 0.25 mg/L (≈ 0.507 µM)
O=C(CN1C(=O)c2cccc3cccc(c23)C1=O)N1CCC(NC(=S)NC2CCCCC2)CC1	0.125 mg/L (≈ 0.261 µM)	0.125 mg/L (≈ 0.261 µM)	inactive	inactive	0.125 mg/L (≈ 0.261 µM)	0.125 mg/L (≈ 0.261 µM)	0.125 mg/L (≈ 0.261 µM)	0.125 mg/L (≈ 0.261 µM)	inactive	inactive	0.125 mg/L (≈ 0.261 µM)	inactive	0.125 mg/L (≈ 0.261 µM)	0.125 mg/L (≈ 0.261 µM)	inactive	0.125 mg/L (≈ 0.261 µM)	> 100 mg/L	inactive	0.125 mg/L (≈ 0.261 µM)	0.125 mg/L (≈ 0.261 µM)	MIC [18]: > 64 mg/L; selectivity ratio [19]: > 800; MIC (Staphylococcus aureus [20]): 0.125 mg/L (≈ 0.261 µM); MIC (Staphylococcus aureus [21]): 0.125 mg/L (≈ 0.261 µM)
